# Published values from different studies.
# Lines come from different studies, so protocols differ.
SMILES,test system,conditions,endpoint,result
CCOC(=O)c1c(NC(=O)CNC(C)C)sc2c1CCCCC2,"male mouse, plasma","intraperitoneal, 5 mg/kg, single dose",MRT(0-inf),1.79 h
CC[C@H](C)[C@H](NC(=O)[C@H](CCC(=O)O)NC(=O)[C@H](CCC(=O)O)NC(=O)[C@@H]1CCCN1C(=O)[C@H](CO)NC(=O)[C@H](C)NC(=O)[C@H](CC(=O)O)NC(=O)[C@H](CCC(=O)O)NC(=O)[C@H](CCC(=O)O)NC(=O)[C@@H]1CCCN1C(=O)[C@H](CCCCNC(=O)COCCOCCNC(=O)COCCOCCNC(=O)CC[C@H](NC(=O)CCCCCCCCCCCCCCCCC(=O)O)C(=O)O)NC(=O)[C@H](C)NC(=O)[C@@H]1CCCN1C(=O)[C@H](C)NC(=O)CC(C)C)C(=O)N[C@@H](CCC(N)=O)C(=O)N[C@@H](CCCNC(=N)N)C(=O)N[C@@H](Cc1ccc(O)cc1)C(=O)N[C@@H](Cc1ccc(O)cc1)C(=O)N[C@H](C(=O)N[C@@H](CO)C(=O)N[C@@H](CC(C)C)C(=O)N[C@@H](CCCNC(=N)N)C(=O)N[C@@H](Cc1c[nH]cn1)C(=O)N[C@@H](Cc1ccc(O)cc1)C(=O)N[C@@H](Cc1ccc(O)cc1)C(=O)N[C@@H](CC(N)=O)C(=O)N[C@@H](Cc1c[nH]c2ccccc12)C(=O)N[C@@H](CC(C)C)C(=O)N[C@H](C(=O)N[C@@H](CCCNC(=N)N)C(=O)N[C@@H](CCC(N)=O)C(=O)N[C@@H](CCCNC(=N)N)C(=O)N[C@@H](Cc1ccc(O)cc1)C(N)=O)[C@@H](C)O)C(C)C,"male NMRI mouse, plasma","subcutaneous, 30 nmol/kg, single dose",MRT,18 h
COC1=CC(c2ccc[nH]2)=N/C1=C\c1cc(Cc2ccc(OC(F)(F)F)cc2)c(C)[nH]1.Cl,"male CD-1 mouse, plasma","oral, 40 mg/kg, single dose",MRT(0-t),34.4 h
Cc1nc2ccc(OCc3ccc(C(F)(F)F)cc3)cc2[nH]1,"male BALB/c mouse, plasma","oral, 10 mg/kg",MRT(0-inf),4.04 h
COC1=CC(c2ccc[nH]2)=N/C1=C\c1[nH]c(Cc2ccc(OC(F)(F)F)cc2)cc1Cc1ccc(OC(F)(F)F)cc1,"male CD-1 mouse, liver","oral, 40 mg/kg, single dose",MRT(0-t),22.2 h
CCOC(=O)C1=C(CN2CCC[C@@H]2C(=O)Nc2ccc(B(O)O)cc2)NC(c2nccs2)=N[C@H]1c1ccc(F)cc1Br,"CD-1 mouse, plasma","oral, 10 mg/kg",MRT(0-inf),1 h
O=C1CCC(N2Cc3cc(C4CCN(Cc5ccccc5)CC4)ccc3C2=O)C(=O)N1 (stereo not shown),"male CD-1 mouse, plasma","intravenous, 1 mg/kg",MRT(0-inf),3.34 h
OCc1nc2ccc(NCc3ccc(C(F)(F)F)cc3)cc2[nH]1,"male BALB/c mouse, plasma","intravenous, 1 mg/kg",MRT(0-inf),1.1 h
C[C@@H]1COCCN1c1cc(=O)n2c(n1)N(Cc1cncc(Cl)c1)[C@H](C(F)(F)F)CC2,"C57BL/6 mouse, plasma","intraperitoneal, 10 mg/kg, single dose",MRT(0-t),0.45 h
Cc1ccc(CCC(=O)Nc2nnc(S(N)(=O)=O)s2)cc1,"male BALB/c mouse, plasma","oral, 20 mg/kg",MRT,3.74 h
